Source: ChEMBL document CHEMBL1938380, “Indole RSK inhibitors. Part 1: discovery and initial SAR” (Bioorg Med Chem Lett, 2012)

Assays:
[1] = biological target: T1, Ribosomal protein S6 kinase alpha-3 (Homo sapiens, UniProt P51812); experiment: Inhibition of RSK2 phosphorylation by luminescence assay
Method in brief: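 Soluble RSK2 enzyme; its phosphorylation activity was read out in a luminescent kinase assay format adapted from a published method.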

[2] = biological target: T1, Ribosomal protein S6 kinase alpha-3; experiment: Inhibition of RSK2-mediated CREB phosphorylation in HeLa cells expressing luciferase reporter gene; type: cell-based

T1 sequence (P51812 whole entry): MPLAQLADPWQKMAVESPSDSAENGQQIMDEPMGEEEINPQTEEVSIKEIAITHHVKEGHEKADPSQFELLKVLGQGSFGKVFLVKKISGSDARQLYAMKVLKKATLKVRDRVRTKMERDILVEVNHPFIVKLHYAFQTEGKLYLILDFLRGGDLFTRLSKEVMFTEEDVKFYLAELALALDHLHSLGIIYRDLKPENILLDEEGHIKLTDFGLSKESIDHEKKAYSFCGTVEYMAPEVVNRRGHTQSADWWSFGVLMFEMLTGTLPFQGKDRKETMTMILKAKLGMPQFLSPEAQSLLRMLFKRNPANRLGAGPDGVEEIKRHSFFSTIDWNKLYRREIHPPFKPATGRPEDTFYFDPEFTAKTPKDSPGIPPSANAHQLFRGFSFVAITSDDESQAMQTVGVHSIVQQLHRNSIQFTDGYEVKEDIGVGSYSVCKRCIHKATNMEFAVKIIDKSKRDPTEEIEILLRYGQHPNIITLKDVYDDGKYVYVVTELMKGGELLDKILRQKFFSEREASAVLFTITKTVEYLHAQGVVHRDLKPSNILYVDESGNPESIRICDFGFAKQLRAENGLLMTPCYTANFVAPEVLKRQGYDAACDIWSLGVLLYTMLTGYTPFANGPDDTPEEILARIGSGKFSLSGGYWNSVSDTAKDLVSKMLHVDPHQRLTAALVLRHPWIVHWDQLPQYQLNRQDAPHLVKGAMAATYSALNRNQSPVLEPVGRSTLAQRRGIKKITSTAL

Q: Which IC50 [1] does the source give for Cn1nccc1NC(=O)c1ccc2cc3n(c2c1)CCCNC3=O here?
A: The IC50 was > 1 µM.

Q: What does the source list for O=C(NCc1cccnc1)c1ccc2cc3n(c2c1)CCCNC3=O?
A: IC50 [2]: > 10 µM; IC50 [1]: > 10 µM

Q: CC1CCn2c(cc3ccc(C(=O)Nc4cccnc4)cc32)C(=O)N1 (centres undefined) was tested. Which IC50 [1] did it give?
A: The IC50 was 2.5 µM.

Q: For O=C(Nc1cccnc1)c1ccc2cc3n(c2c1)CCNC3=O, which IC50 [2] is on record?
A: The IC50 was > 10 µM.

Q: And the IC50 [1]?
A: Its IC50 is 0.73 µM.

Q: C[C@@H]1CNC(=O)c2cc3ccc(C(=O)Nc4cccnc4)cc3n2[C@@H]1C (relative stereo) was tested. Which IC50 [1] did it give?
A: Its IC50 is 0.24 µM.

Q: CC1(C)CNC(=O)c2cc3ccc(C(=O)Nc4cccnc4)cc3n21 was tested. Which IC50 [2] did it give?
A: Its IC50 is 1.55 µM.

Q: And the IC50 [1]?
A: The IC50 was 0.21 µM.

Q: For O=C(Nc1nc2ccccc2o1)c1ccc2cc3n(c2c1)CCCNC3=O, which IC50 [2] is on record?
A: The IC50 was > 10 µM.

Q: O=C(Nc1nc2ccccc2s1)c1ccc2cc3n(c2c1)CCCNC3=O was tested. Which IC50 [1] did it give?
A: Its IC50 is > 10 µM.

Q: CC1CNC(=O)c2cc3ccc(C(=O)Nc4cccnc4)cc3n21 (centres undefined) was tested. Which IC50 [2] did it give?
A: Its IC50 is 1.63 µM.

Q: What about the IC50 [1] of the same compound?
A: The IC50 was 0.17 µM.

Q: Which IC50 [1] does the source give for NCC1Cn2c(cc3ccc(C(=O)Nc4cccnc4)cc32)C(=O)N1 (centres undefined) here?
A: Its IC50 is 0.97 µM.

Q: How did the IC50 [2] turn out when O=C(Nc1cccnc1)c1ccc2cc3n(c2c1)CCCNC3=O was run?
A: Its IC50 is 1.94 µM.

Q: And the IC50 [1]?
A: The IC50 was 0.24 µM.

Q: For O=C(Nc1cn[nH]c1)c1ccc2cc3n(c2c1)CCCNC3=O, which IC50 [2] is on record?
A: Its IC50 is > 10 µM.

Q: With O=C(Nc1cccnc1)c1ccc2cc3n(c2c1)CC1(CC1)CNC3=O as the compound, how does the IC50 [1] read?
A: The IC50 was 0.41 µM.

Q: With O=C(Nc1cnc2ccccc2c1)c1ccc2cc3n(c2c1)CCCNC3=O as the compound, how does the IC50 [2] read?
A: The IC50 was 0.34 µM.

Q: With CC1Cn2c(cc3ccc(C(=O)Nc4cccnc4)cc32)C(=O)N1 (centres undefined) as the compound, how does the IC50 [1] read?
A: Its IC50 is 0.35 µM.

Q: With O=C(Nc1nccs1)c1ccc2cc3n(c2c1)CCCNC3=O as the compound, how does the IC50 [1] read?
A: The IC50 was 2.2 µM.

Q: Which IC50 [2] does the source give for C[C@@H]1NC(=O)c2cc3ccc(C(=O)Nc4cccnc4)cc3n2[C@@H]1C (relative stereo) here?
A: Its IC50 is 0.84 µM.

Q: And the IC50 [1]?
A: Its IC50 is 0.045 µM.

Q: What does the source list for CC1CNC(=O)c2cc3ccc(C(=O)Nc4cccnc4)cc3n2C1 (centres undefined)?
A: IC50 [2]: 4.89 µM; IC50 [1]: 1.2 µM

Q: How did the IC50 [2] turn out when CC(C)n1ncc2cc(NC(=O)c3ccc4cc5n(c4c3)CCCNC5=O)cnc21 was run?
A: The IC50 was 0.84 µM.

Q: Which IC50 [2] does the source give for O=C(Nc1ccccc1)c1ccc2cc3n(c2c1)CCCNC3=O here?
A: Its IC50 is 1.93 µM.

Q: For O=C(Nc1ncc[nH]1)c1ccc2cc3n(c2c1)CCCNC3=O, which IC50 [2] is on record?
A: Its IC50 is 0.29 µM.

Q: NC(=O)c1ccc2cc3n(c2c1)CCCNC3=O was tested. Which IC50 [1] did it give?
A: Its IC50 is 9.1 µM.

Q: How did the IC50 [2] turn out when CC1CCNC(=O)c2cc3ccc(C(=O)Nc4cccnc4)cc3n21 (centres undefined) was run?
A: The IC50 was 0.89 µM.

Q: What does the source list for O=C(Nc1ccc2ccccc2n1)c1ccc2cc3n(c2c1)CCCNC3=O?
A: IC50 [2]: 1.13 µM; IC50 [1]: 0.068 µM

Q: How did the IC50 [2] turn out when O=C(Nc1nc2ccccc2[nH]1)c1ccc2cc3n(c2c1)CCCNC3=O was run?
A: Its IC50 is > 10 µM.

Q: What about the IC50 [1] of the same compound?
A: The IC50 was 0.004 µM.

Q: With NCC1CNC(=O)c2cc3ccc(C(=O)Nc4cccnc4)cc3n2C1 (centres undefined) as the compound, how does the IC50 [1] read?
A: The IC50 was 1.8 µM.

Q: How did the IC50 [1] turn out when O=C(NC1CCCCC1)c1ccc2cc3n(c2c1)CCCNC3=O was run?
A: The IC50 was > 10 µM.

Q: How did the IC50 [2] turn out when NC(=O)c1ccccc1NC(=O)c1ccc2cc3n(c2c1)CCCNC3=O was run?
A: Its IC50 is 0.56 µM.

Q: Which IC50 [1] does the source give for C[C@@H]1[C@@H](C)NC(=O)c2cc3ccc(C(=O)Nc4cccnc4)cc3n21 (relative stereo) here?
A: Its IC50 is 0.871 µM.

Q: With O=C(Nc1ccc(Cl)cc1)c1ccc2cc3n(c2c1)CCCNC3=O as the compound, how does the IC50 [1] read?
A: Its IC50 is 0.18 µM.

Q: Which IC50 [1] does the source give for O=C(Nc1ncccn1)c1ccc2cc3n(c2c1)CCCNC3=O here?
A: Its IC50 is > 10 µM.

Q: How did the IC50 [2] turn out when O=C(Nc1ccccn1)c1ccc2cc3n(c2c1)CCCNC3=O was run?
A: The IC50 was 2.63 µM.

Q: Which results are given for O=C(Nc1ccncc1)c1ccc2cc3n(c2c1)CCCNC3=O?
A: IC50 [2]: 0.62 µM; IC50 [1]: 0.034 µM

Q: O=C(Nc1cccnc1)c1ccc2cc3n(c2c1)CC1(CCOCC1)CNC3=O was tested. Which IC50 [1] did it give?
A: The IC50 was > 10 µM.
